# Source: PubChem BioAssay
# Shown are actives, neighbours in structure and some others; about 27% of the full set was active somewhere.
# Cav3 T inh: Cav3.2 calcium influx blockers – cell-based, Fluo-4 calcium fluorescence, FDSS, MLSMR library, primary screen; Voltage-dependent T-type calcium channel subunit alpha-1H (Homo sapiens), O95180; Cav3.2-expressing cells; active compounds read low; B-score at 10 µM; hit rate 4% among 100,000;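 active = single-dose well whose peak fluorescence ratio is a statistical outlier from its plate by either plate-standardised score or position-corrected B-score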
# Rev-RRE block: HIV-1 Rev-RRE binding inhibitors, primary screen, biochemical, FRET, protein-RNA interaction. Rev peptide-RRE RNA binding. P05866. hit rate 0.79% among 97,000. inhibition, % at 8 µM;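 active = inhibition above the screen-wide mean plus 3 SD, cut at about 35% in these data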
# Target sequence (P05866 whole entry, looked up): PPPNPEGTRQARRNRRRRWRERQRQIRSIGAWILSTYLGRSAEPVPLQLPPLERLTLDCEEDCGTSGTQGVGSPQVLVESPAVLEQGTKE
#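 assay system = Cy5-tagged RRE RNA duplex with fluorescein-tagged Rev peptide | incubation = 5 + 15 min at 25 °C | also added = labelled Rev peptide | measure = % inhibition of FRET ratio versus controls | benchmarks = DMSO wells as 0% and neomycin B wells as 100% inhibition | measured by = FRET fluorescence readout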
# CYP2C9 activ: human CYP2C9 activators, primary screen, biochemical, luminescence | recombinant CYP2C9, luciferin-H conversion; active compounds read high; factor 1 = untreated enzyme, 0 = blocked | activation factor at 5 µM | hit rate 1.4% among 96,000 | AID 1024, 2008;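 active = activation factor of 2 or more for CYP2C9 at a 5 µM dose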
# Target sequence (P11712 whole entry, looked up): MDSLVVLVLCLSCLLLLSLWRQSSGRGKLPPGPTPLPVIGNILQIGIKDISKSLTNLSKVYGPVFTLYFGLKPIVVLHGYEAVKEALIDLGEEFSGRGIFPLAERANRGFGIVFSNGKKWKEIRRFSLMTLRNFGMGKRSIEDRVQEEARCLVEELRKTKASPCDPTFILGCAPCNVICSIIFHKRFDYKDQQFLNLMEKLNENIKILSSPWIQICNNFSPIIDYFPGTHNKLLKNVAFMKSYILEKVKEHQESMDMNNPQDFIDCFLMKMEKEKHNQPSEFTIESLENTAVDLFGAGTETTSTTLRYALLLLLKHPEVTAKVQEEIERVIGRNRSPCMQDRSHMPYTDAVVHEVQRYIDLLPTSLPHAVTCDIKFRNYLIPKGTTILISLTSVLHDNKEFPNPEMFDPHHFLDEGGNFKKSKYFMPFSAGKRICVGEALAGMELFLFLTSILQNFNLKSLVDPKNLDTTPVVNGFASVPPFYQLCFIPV
# CYP2C19 inh: blockers of cytochrome P450 2C19 activity – biochemical, luminescence, ADME assay, primary screen; AID 778, 2007; inhibition, % at 5 µM; CYP2C19 Supersomes, luciferin-H EGE luminescence, 30 min; P33261; hit rate 21% among 96,000;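 active = CYP2C19 inhibition above a set limit at 5 µM in the primary screen, cut at about 50% in these data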
# CYP2C9 inh: blockers of cytochrome P450 2C9 activity – biochemical, luminescence, ADME assay, primary screen; P11712; CYP2C9 Supersomes, luciferin-H conversion; inhibition, % at 5 µM; hit rate 20% among 96,000;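 active = blocking of liver enzyme CYP2C9 beyond about 50% at 5 µM, limit read from the data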
# CYP2C19 activ: human CYP2C19 activators, primary screen, biochemical, luminescence. Cytochrome P450 2C19 (Homo sapiens), P33261. recombinant CYP2C19, luciferin-H EGE luminescence; active compounds read high; 0 = fully inhibited enzyme, 1 = untreated enzyme. activation factor at 5 µM. 96,000 tested, under 10 active. AID 1025, 2008;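 active = activation factor of at least 2 at 5 µM in the primary screen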
# Hits are given with their value; n = inactive; x = not tested or not shown.
SMILES,Cav3 T inh,Rev-RRE block,CYP2C9 activ,CYP2C19 inh,CYP2C9 inh,CYP2C19 activ
CCOc1ccc(N(CC(=O)NC(C)CC)S(C)(=O)=O)cc1 (configuration not stated),n,n,n,64.8,n,n
CC(C)c1ccc2nc3sc(C(=O)N4CCc5ccccc5C4)c(N)c3cc2c1,n,57,n,n,51,n
COc1ccc(CNC(=O)NS(=O)(=O)c2ccc(C)cc2)cc1,n,x,x,x,x,x
CCCCOC(=O)C(C)Nc1n[nH]c(=S)[nH]c1=O (configuration not stated),n,n,n,n,79.4,n
COc1ccc(CCNC(=O)COC(=O)c2ccc(Br)o2)cc1OC,n,n,n,71,80,n
CN(C)C(/C=C/Nc1ccc(F)cc1F)=C(C#N)C#N,n,n,n,n,n,n
Cc1ccc(CNC(=O)COC(=O)c2c(C)noc2C)cc1,n,n,n,86,n,n
CC(=O)Nc1ccc(C(=O)OC2CCCCC2=O)cc1 (configuration not stated),n,n,n,n,n,n
Cc1ccc(N2C(=O)c3n[nH]c(C)c3C2c2ccco2)cc1 (configuration not stated),n,n,n,n,n,n
O=CN1CCN(C(C(=O)NC2CCCC2)c2ccc(Cl)cc2)CC1 (configuration not stated),n,n,n,n,n,n
Cc1c(NS(=O)(=O)N2CCCCC2)c(=O)n(-c2ccccc2)n1C,n,n,n,73.7,n,n
COc1cccc(COc2ccccc2C2Nc3ccc(Br)cc3C(=O)N2NC(=O)c2ccncc2)c1 (configuration not stated),x,n,n,69,85,n
O=C(Cc1ccccc1)NCCCc1ccccc1,n,n,n,68,n,n
CSc1nnc2n(C3CCCCC3)c(=O)c3c4c(sc3n12)CCCC4,x,x,n,n,n,n
CCOC(=O)C1=C(c2ccccc2)NC(SCC(=O)Nc2ccccc2C)=C(C#N)C1c1ccco1 (configuration not stated),-7.4,n,n,57,75,n
COc1cc(C(=O)Nc2ccccc2N2CCN(S(C)(=O)=O)CC2)cc(OC)c1OC,n,n,n,n,78.9,n
Cc1cccc(NC(=O)c2cc3ccccc3o2)c1,n,n,x,x,x,x
[2H]c1c([2H])c([2H])c(-c2nc(N3CCCCCC3)sc2C(=O)c2ccccc2)c([2H])c1[2H],n,n,n,n,n,n
COCCNC(=O)Cc1ccc(Br)cc1,n,x,n,56,n,n
COc1ccc(N2CCN(C(=O)CSc3nnc(COc4cccc5cccnc45)o3)CC2)cc1,n,n,n,n,n,n
CC1CC(c2ccccc2)n2nc(N3C(=O)c4ccccc4C3=O)nc2N1 (configuration not stated),n,n,n,n,n,n
CCOc1ccc(NS(=O)(=O)c2ccc3c(c2)CCN3C(=O)C2CCC2)cc1,n,n,n,n,n,n
CS(=O)(=O)N(CC(O)Cn1c2ccccc2c2ccccc21)c1ccccc1 (configuration not stated),n,n,n,95.9,96.7,n
COC(=O)c1sc(N)c(C(=O)OC)c1COC(=O)C1CC(=O)N(Cc2ccco2)C1 (configuration not stated),n,n,n,79,91,n
CC1=C(C(=O)OCc2ccc3c(c2)OCO3)C(c2ccc(Cl)cc2)NC(=O)N1 (configuration not stated),n,n,n,n,n,n
SMILES,Cav3 T inh,Rev-RRE block,CYP2C9 activ,CYP2C19 inh,CYP2C9 inh,CYP2C19 activ
O=C(NC(=S)Nc1ccc(N2CCOCC2)c(Cl)c1)C(c1ccccc1)c1ccccc1,n,n,n,n,76,n
CCOc1cc(/C=C2/SC(=Nc3ccccc3)N(Cc3cccnc3)C2=O)ccc1OCC#N,n,n,n,n,n,n
COc1ccc(S(=O)(=O)NCc2ccccn2)c(Cl)c1Cl,x,n,2,88,n,n
COc1ccc(S(=O)(=O)n2nc(OC(=O)c3ccccc3)cc2N)cc1,n,n,n,n,n,n
COc1cc(/C=N\NC(=O)c2ccc(=O)[nH]n2)cc(OC)c1OC,x,n,n,n,n,n
O=C(NCCc1ccccc1)C1CCN(S(=O)(=O)c2ccc(-c3nn[nH]n3)cc2)CC1,n,n,n,n,83.1,n
COc1cc(N/C(=N/S(=O)(=O)c2ccccc2)c2ccccc2)ncn1,n,n,n,n,n,n
COCOc1ccc(C2CC(=O)c3c(OCOC)cc(OCOC)cc3O2)cc1 (configuration not stated),n,x,x,x,x,x
COc1c(C(O)CC(C)C)ccc2c1C(=O)OCc1cc(C)cc(O)c1O2 (configuration not stated),n,x,x,x,x,x
CCOC(=O)N1CCC(NC(=O)c2sc(-n3cccc3)nc2C)CC1,n,n,n,n,n,n
CCN(CC)CCOC(=O)C12CC3CC(CC(C3)C1)C2,n,n,n,n,n,n
CCN1CCN(Cc2nc3c(c(=O)n(C)c(=O)n3C)n2Cc2cccc3ccccc23)CC1,n,n,n,n,n,n
COc1ccc(-c2n[nH]c(C(F)(F)F)c2-c2cc3ccccc3o2)c(O)c1,n,n,n,n,90.4,n
Clc1ccc2c(c1)CNc1c(ncnc1N1CCOCC1)O2,n,n,n,99,56,n
Cc1ccc(NC(=O)c2ccc(-c3nn(C)c(=O)c4ccccc34)cc2)cc1,n,n,n,n,57,n
C=CCNC(=S)NNC(=O)c1cccn(Cc2ccc(Cl)cc2Cl)c1=O,n,n,n,n,68,n
CCOc1cc(C)c(Cl)cc1S(=O)(=O)N1CCCC1,n,n,n,n,n,n
CC(=O)Nc1ccc(Oc2ncccn2)c(Cl)c1,n,n,n,n,n,n
O=S(=O)(CCSc1nc2ccccc2s1)c1nc2ccccc2s1,n,n,n,n,74,n
CC1=C(C(=O)OCc2ccc3c(c2)OCO3)C(c2ccc(F)cc2)NC(=O)N1 (configuration not stated),x,n,n,n,52,n
CC(C)OP(=O)(c1ccc(N(C)C)cc1)C(O)c1ccccc1F (configuration not stated),x,n,x,x,x,x
COc1ccc(Cl)cc1NC(=O)c1c(-c2ccccc2)noc1C,n,n,n,n,n,n
COc1cccc(-c2csc(N3CCN(C(=S)Nc4cccc(Cl)c4)CC3)n2)c1,n,n,n,n,n,n
O=C(Cn1ccsc1=NC(=O)C(F)(F)F)c1ccccc1,n,n,n,57,n,n
COc1ccc(N2Cc3ccccc3C2)cc1Cl,n,n,n,n,58,n
COc1ccc(Cl)cc1S(=O)(=O)N1CCN(C(=O)c2ccco2)CC1,x,n,n,94,n,n
